Calls of active or inactive are those of the source. No cut-off for these calls is given here.
How the values were obtained:
Assay type in all cases: functional
SK-MEL-2 = experiment: Growth inhibition of human SK-MEL-2 cells at 10 uM after 48 hrs by coulter counting; settings: SK-MEL-2, 48 h, read-out: GI
Summary of the method: (§1)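 Single-dose primary screen across the full NCI 60-cell-line panel. Stocks were made in DMSO and diluted in PBS to a final DMSO below 1%. Cultures at 6 × 10⁴ cells/ml were run in duplicate wells alongside PBS/DMSO vehicle controls at 37 °C in humidified 5% CO₂. Data were expressed as percent growth of treated cells.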

[1] = Cytotoxicity against human renal cancer cells after 48 hrs by coulter counting; settings: Cancer cell lines
Summary of the method: (§2)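 NCI 60-cell-line panel covering nine tumour subpanels, tested over a 5-log dose range. Compounds were dissolved in DMSO and diluted in phosphate-buffered saline to a final DMSO below 1%. Wells held 6 × 10⁴ cells/ml and were run in duplicate. Controls contained PBS and DMSO at matching dilutions. Incubation was at 37 °C in humidified 5% CO₂. GI₅₀, TGI and LC₅₀ were reported.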

HT-29 = experiment: Growth inhibition of human HT-29 cells at 10 uM after 48 hrs by coulter counting; summary of the method: as §1
DU-145 = experiment: Growth inhibition of human DU145 cells at 10 uM after 48 hrs by coulter counting; summary of the method: as §1
[2] = Cytotoxicity against human melanoma cells after 48 hrs by coulter counting; settings: Melanoma cell; for CC50: read-out: LC50 (the source's name); summary of the method: as §2
SK-MEL-28 = experiment: Growth inhibition of human SK-MEL-28 cells at 10 uM after 48 hrs by coulter counting; settings: SK-MEL-28, 48 h, read-out: GI; summary of the method: as §1
UACC-62 = experiment: Growth inhibition of human UACC62 cells at 10 uM after 48 hrs by coulter counting; settings: for inhibition of growth at 10 µM: UACC-62, 48 h, read-out: GI
Summary of the method: (§3)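 Single-dose screen in the NCI 60 human tumor cell line panel (nine subpanels). Compounds dissolved in DMSO and diluted in phosphate buffered saline, keeping final DMSO below 1%. Added in duplicate wells to cells at 6 × 10⁴ cells/ml. Controls held PBS and DMSO at matching dilutions. Incubated at 37 °C, humidified, 5% CO₂. Reported as percent growth of treated cells.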

BT-549 = experiment: Growth inhibition of human BT549 cells at 10 uM after 48 hrs by coulter counting; settings: BT-549, 48 h, read-out: GI; summary of the method: as §1
[3] = Cytotoxicity against human prostate cancer cells after 48 hrs by coulter counting; settings: Cancer cell lines; summary of the method: as §2
SF-295 = experiment: Growth inhibition of human SF295 cells at 10 uM after 48 hrs by coulter counting; settings: SF-295, 48 h, read-out: GI; summary of the method: as §1
NSCLC = experiment: Cytotoxicity against human NSCLC cells after 48 hrs by coulter counting; settings: for CC50: read-out: LC50 (the source's name); summary of the method: as §2
UO-31 = experiment: Growth inhibition of human UO31 cells at 10 uM after 48 hrs by coulter counting; summary of the method: as §3
[4] = Cytotoxicity against human colon cancer cells after 48 hrs by coulter counting; settings: Cancer cell lines; summary of the method: as §2
[5] = Cytotoxicity against human breast cancer cells after 48 hrs by coulter counting; settings: Cancer cell lines; for CC50: read-out: LC50 (the source's name); summary of the method: as §2
T47D = experiment: Growth inhibition of human T47D cells at 10 uM after 48 hrs by coulter counting; settings: read-out: GI; summary of the method: as §3
[6] = Growth inhibition of human NCI-322M cells at 10 uM after 48 hrs by coulter counting; settings: read-out: GI; summary of the method: as §1
SNB-75 = experiment: Growth inhibition of human SNB75 cells at 10 uM after 48 hrs by coulter counting; settings: SNB-75, 48 h, read-out: GI; summary of the method: as §1

| SMILES | inhibition of growth at 10 µM (SK-MEL-2) [%] | GI50 [1] [µM] | LC50 (concentration giving 50% net cell kill) [1] [µM] | TGI [1] [µM] | growth inhibition (GI) (HT-29) | growth inhibition (GI) (DU-145) | GI50 [2] [µM] | TGI [2] [µM] | CC50 [2] [µM] | inhibition of growth at 10 µM (SK-MEL-28) [%] | inhibition of growth at 10 µM (BT-549) [%] | GI50 [3] [µM] | LC50 (concentration killing 50% of cells) [3] [µM] | TGI [3] [µM] | inhibition of growth at 10 µM (SF-295) [%] | GI50 (NSCLC) [µM] | TGI (NSCLC) [µM] | CC50 (NSCLC) [µM] | GI50 [4] [µM] | LC50 (concentration giving 50% net cell kill) [4] [µM] | further results |
| --- | --- | --- | --- | --- | --- | --- | --- | --- | --- | --- | --- | --- | --- | --- | --- | --- | --- | --- | --- | --- | --- |
| CCN1CC2=C(N=C3SC=CN3C2c2ccc(OC)cc2)/C(=C/c2ccc(OC)cc2)C1 (configuration not stated) | > 10 | 2.3 | 24.9 | 6 | Active | Active | 3.5 | 10.9 | 55 | 10.9 | 55.2 | 2.8 | 68.1 | 43.9 | 71.8 | 2.5 | 18.3 | 64.9 | 1.7 | 6.7 | inhibition of growth at 10 µM (UACC-62): 49.3%; growth inhibition (GI) (UO-31): Active; TGI [4]: 3.4 µM; GI50 [5]: 2.5 µM; TGI [5]: 8 µM; CC50 [5]: 73.4 µM; inhibition of growth at 10 µM (T47D): 24.4%; inhibition of growth at 10 µM [6]: 29%; inhibition of growth at 10 µM (SNB-75): 22.3% |
| CCN1CC2=C(N=C3SC=CN3C2c2ccc(OC)c(OC)c2)/C(=C/c2ccc(OC)c(OC)c2)C1 (configuration not stated) | 11.5 | 3.1 | 52.8 | 9.8 | Active | Active | 3.4 | 10.1 | 44.6 | 61.3 | > 10 | 3.4 | 68.4 | 29.8 | 82.2 | 3.2 | 40.1 | 76.5 | 2 | 29.3 | inhibition of growth at 10 µM (UACC-62): 62.4%; inhibition of growth at 10 µM (UO-31; UO-31, 48 h, read-out: GI): 40.7%; TGI [4]: 4.3 µM; GI50 [5]: 19.3 µM; TGI [5]: 43.9 µM; CC50 [5]: 74.7 µM; inhibition of growth at 10 µM (T47D): > 10%; inhibition of growth at 10 µM [6]: 19.1%; inhibition of growth at 10 µM (SNB-75): 71.4% |
| CCN1CC2=C(N=C3SC=C(C)N3C2c2ccc(OC)c(OC)c2)/C(=C/c2ccc(OC)c(OC)c2)C1 (configuration not stated) | 27.4 | 2.5 | 47.1 | 8.9 | Active | Active | 2.7 | 10.8 | 54.4 | 96.5 | 57 | 2.8 | 79.2 | 53.4 | 69.2 | 3 | 44.2 | 86.5 | 2.1 | 35.3 | growth inhibition (GI) (UACC-62): Active; growth inhibition (GI) (UO-31): Active; TGI [4]: 5.6 µM; GI50 [5]: 5.7 µM; TGI [5]: 49.5 µM; CC50 [5]: 68.2 µM; inhibition of growth at 10 µM (T47D): 26.2%; inhibition of growth at 10 µM [6]: 63.6%; inhibition of growth at 10 µM (SNB-75): 68.1% |

Reference: ChEMBL document CHEMBL1926614, “Substituted thiazoles V. synthesis and antitumor activity of novel thiazolo[2,3-b]quinazoline and pyrido[4,3-d]thiazolo[3,2-a]pyrimidine analogues” (2012)
